The results in this text go back to ChEMBL document CHEMBL1153806, “Preclinical efficacy of a carboxylesterase 2-activated prodrug of doxazolidine” (J Med Chem, 2009).

Active and inactive are the calls of the source. The calls are words filed in the database; no cut-off is given here.

Data set [1] deals with Mus musculus. Description: Toxicity in NOD/SCID mouse xenografted with human HepG2 cells expressing CES2 gene at 3 mg/kg, iv administered on day 7, 14 and 21 after tumor implantation. Further details: dose 3 mg/kg, route intravenous. The settings on record: in vivo. It is filed as organism-based. On the technique in general: Xenograft models place foreign cells or tissue in a host animal.

Data set [2] is described as follows: Toxicity in pentyl PABC-doxazolidine-treated NOD/SCID mouse xenografted with human HepG2 cells expressing CES2 gene assessed as mortality rate at 5 mg/kg, iv administered on day 45 after tumor implantation. The format is organism-based. The arrangement: dose 5 mg/kg, route intravenous. The settings on record: in vivo, read-out: Activity. In short, it runs like this:
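NOD/SCID females carried s.c. left-flank N-Hep G2 xenografts (about 1.5 × 10⁷ cells). They first received i.v. 3 mg/kg Dox-equivalent on days 7, 14 and 21. The same group was then redosed i.v. at 5 mg/kg on days 45 and 52 in 5% DMSO/95% D5W. There were 10 mice per group. Deaths were counted to the end of the study.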

The subject of data set [3] is Mus musculus. Description: Toxicity in NOD/SCID mouse xenografted with human HepG2 cells expressing CES2 gene assessed as body weight change at 4 mg/kg, iv administered on day 7, 14 and 21 after tumor implantation. The format is organism-based. The arrangement: dose 4 mg/kg, route intravenous. The settings on record: in vivo. In short, it runs like this: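 Female NOD/SCID mice, 4–6 weeks old, 10 per group. About 1.5 × 10⁷ N-Hep G2 cells were injected s.c. into the left flank. Tail-vein i.v. dosing (mg/kg Dox-equivalent weight) was given on days 7, 14 and 21. Vehicle was 5% DMSO/95% D5W, and controls received vehicle only. Body weight was measured weekly over the first 5 weeks. Survival was followed to study end.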

For data set [4], the system named is Mus musculus. Description: Toxicity in NOD/SCID mouse xenografted with human HepG2 cells expressing CES2 gene assessed as body weight loss at 5 mg/kg, iv administered on day 7, 14 and 21 after tumor implantation measured after 3 weeks. The settings on record: in vivo, 504 h. The arrangement: dose 5 mg/kg, route intravenous. It is filed as organism-based. In short, it runs like this:
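Same NOD/SCID N-Hep G2 flank xenograft model: i.v. tail-vein dosing on days 7, 14 and 21 in 5% DMSO/95% D5W, doses in Dox-equivalent mg/kg, 10 mice/group, vehicle controls. Body weight recorded weekly and followed over the first 5 weeks.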

The subject of data set [5] is NCI-H1435. Description: Antitumor activity against human NCI-H1435 cells expressing CES2 gene xenografted in athymic nude mouse assessed as inhibition of tumor growth at 4 mg/kg, iv administered on day 7, 14 and 21 after tumor implantation. The arrangement: dose 4 mg/kg. The format is functional, organism-based. The method, boiled down:
(§1)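 Athymic nude females, 4–6 weeks old, given ~2 × 10⁶ H1435 cells s.c. in the left flank on day 0; 10 mice/group. I.v. tail-vein doses (Dox-equivalent mg/kg) in 5% DMSO/95% D5W on days 7, 14 and 21, with all groups retreated on days 56, 63 and 70; vehicle controls. Caliper volume π × short² × long/6. Cube roots analysed with day-7 size as baseline covariate, by period.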

For data set [6], the system named is NCI-H1435. Description: Antitumor activity against human NCI-H1435 cells expressing CES2 gene xenografted in pentyl PABC-doxazolidine-pretreated athymic nude mouse assessed as inhibition of tumor growth at 3 to 4 mg/kg, iv administered on day 63 after tumor implantation. It is filed as functional, organism-based. In short, it runs like this: as §1
For data set [7], the system named is Mus musculus. Description: Toxicity in athymic nude mouse xenografted with human NCI-H1435 cells expressing CES2 gene at 3 to 4 mg/kg, iv administered on day 7, 14 and 21 after tumor implantation. It is filed as organism-based. The arrangement: dose 3-4 mg/kg, route intravenous. The settings on record: in vivo.
The subject of data set [8] is NCI-H1435. Description: Antitumor activity against human NCI-H1435 cells expressing CES2 gene xenografted in athymic nude mouse assessed as reduction in tumor size at 3 to 4 mg/kg, iv administered on day 7, 14 and 21 after tumor implantation. It is filed as functional, organism-based. The method, boiled down:
as §1

The subject of data set [9] is NCI-H1435. Description: Antitumor activity against human NCI-H1435 cells expressing CES2 gene xenografted in athymic nude mouse assessed as slowing of tumor growth at 4 mg/kg, iv administered as three weekly infusion from day 21 to 56 after tumor implantation. The format is functional, organism-based. The arrangement: dose 4 mg/kg. The method, boiled down: as §1
Data set [10] relates to Mus musculus. Description: Toxicity in athymic nude mouse xenografted with human NCI-H1435 cells expressing CES2 gene assessed as myofibril disorganization and vacuolization of heart tissue administered with six iv injection of 3 to 4 mg/kg by hematoxylin/eosin staining-based microscopy. The format is organism-based. Further details: dose 3-4 mg/kg, route intravenous. The settings on record: in vivo. The method, boiled down:
(§2)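 Hearts and livers taken from the H1435 nude-mouse study (six i.v. injections) after CO₂/cervical dislocation. Fixed in 10% formalin for 24 h, paraffin-embedded, and cut at 4 µm. Slides deparaffinized in xylene and ethanol, stained with Mayer's hematoxylin for 2 min, blued in 1% ammonium hydroxide, and counterstained with eosin for 30 s. Examined by light microscopy.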

For data set [11], the system named is Mus musculus. Description: Toxicity in athymic nude mouse xenografted with human NCI-H1435 cells expressing CES2 gene assessed as appearance of fibrotic damage in heart tissue administered with six iv injection of 3 to 4 mg/kg by hematoxylin/eosin staining-based microscopy. Further details: dose 3-4 mg/kg, route intravenous. It is filed as organism-based. To be noted: in vivo. The method, boiled down: as §2

Data set [12] relates to Mus musculus. Description: Toxicity in iv dosed athymic nude mouse xenografted with human NCI-H1435 cells expressing CES2 gene assessed as appearance of cytoplasmic lipid droplets in hepatocytes administered as six injection by hematoxylin/eosin staining-based microscopy. The format is organism-based, Hepatocyte. The method, boiled down:
as §2

Data set [13] concerns Mus musculus. Description: Toxicity in athymic nude mouse xenografted with human NCI-H1435 cells expressing CES2 gene assessed as occurrence of fatty liver administered with six iv injection of 4 mg/kg by hematoxylin/eosin staining-based microscopy. It is filed as organism-based. The arrangement: dose 4 mg/kg, route intravenous. To be noted: in vivo. In short, it runs like this:
(§3)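 Female athymic nude mice, 4–6 weeks old, 10 per group. About 2 × 10⁶ H1435 cells were implanted s.c. into the left flank. I.v. tail-vein doses (Dox-equivalent) were given on days 7, 14, 21, 56, 63 and 70 in 5% DMSO/95% D5W. At sacrifice, organs were fixed in 10% formalin for 24 h and paraffin-embedded. Sections were cut at 4 µm and stained with hematoxylin/eosin for microscopy.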

The test system of data set [14] is Mus musculus. Description: Toxicity in athymic nude mouse xenografted with human NCI-H1435 cells expressing CES2 gene assessed as thickening of Bowman's capsule in glomerulus administered with six iv injection of 4 mg/kg by hematoxylin/eosin staining-based microscopy. Further details: dose 4 mg/kg, route intravenous. To be noted: in vivo. The format is organism-based. In short, it runs like this: as §3

The subject of data set [15] is Mus musculus. Description: Toxicity in athymic nude mouse xenografted with human NCI-H1435 cells expressing CES2 gene assessed as vacuolar damage in ileum administered with six iv injection of 3 to 4 mg/kg by hematoxylin/eosin staining-based microscopy. To be noted: in vivo. The format is organism-based. The arrangement: dose 3-4 mg/kg, route intravenous. In short, it runs like this:
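Kidney and ileum taken from the H1435 nude-mouse study (six i.v. injections). Formalin-fixed for 24 h, paraffin-embedded, and cut into 4 µm sections. Sections deparaffinized in xylene, rehydrated through an ethanol series, stained in Harris hematoxylin for 50 s with eosin, then dehydrated and mounted. Morphology assessed by microscopy.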

Data set [16] is described as follows: Metabolic stability in NOD/SCID mouse plasma up to 24 hrs by reverse-phase HPLC analysis. It is filed as ADME, cell-free. The settings on record: read-out: Stability. The method, boiled down:
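PPD from a 1 mM DMSO stock diluted 10 µL into 190 µL of plasma (healthy NOD/SCID mouse, or pooled human from 40 donors) at 37 °C; sampled at 0 and 24 h. Samples digested with proteinase K (2 mg/mL) for 4 h at 37 °C, then run on C18 reverse-phase HPLC with a triethylammonium acetate pH 6.0/acetonitrile gradient, detection at 480 nm.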

Another data set deals with NCI60. Description: Growth inhibition of human NCI60 cells after 2 days by sulforhodamine B assay. The format is functional, cell-based.
The species entered for a further data set is Homo sapiens. Description: Metabolic stability in human plasma up to 24 hrs by reverse-phase HPLC analysis.

`CCCCCOC(=O)Nc1ccc(COC(=O)N2CO[C@@H]3[C@H](C)O[C@@H](O[C@H]4C[C@](O)(C(=O)CO)Cc5c(O)c6c(c(O)c54)C(=O)c4c(OC)cccc4C6=O)C[C@@H]32)cc1`: the Activity result in the data set with Mus musculus [1] was “Non-toxic”; with Mus musculus [3], “Active”; in the data set with Mus musculus [4], 18%; with Mus musculus [7], “Non-toxic”; with Mus musculus [10], “Non-toxic”; in the data set on Mus musculus [11], “Non-toxic”. Besides, the Activity result was “Dose-dependent effect” with Mus musculus [12], “Toxic” with Mus musculus [13], “Toxic” in the data set on Mus musculus [14] and “Non-toxic” in the data set on Mus musculus [15]. In addition, the mortality in data set [2] came out at 60%. Also, the inhibition result in the data set on NCI-H1435 [5] and with NCI-H1435 [6] was “Active” each time. Moreover, the outcome in the data set on NCI-H1435 [8] and in the data set with NCI-H1435 [9] was inactive. Further, the remaining at 24 h in data set [16] amounted to 16%; in the data set listed under Homo sapiens, 75%. Further, the “growth inhibition (GI)” value with NCI60 was “Active”.
